Measurements: paper PMC1976451 (Nucleic Acids Research, 2007)
Entries after “also recorded” stand apart in the source; their conditions may differ.

Experiments:
pLuc705 cells [1] = experiment: MTT cell viability assay; type: cell-based, human; conditions: for inhibition of cell proliferation by monomers: 500 μM each, individually or in combination
Outline: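 pLuc705 cells seeded 20 h before at 9000 cells/well. Exposed 24 h to 0, 2, 10, 20, 40 or 60 μM conjugate in OptiMEM with 10% serum; arginine and X monomers given at 500 μM alone or combined. Phase images taken first, then MTT at 0.5 mg/ml final for 4 h at 37°C and DMSO/0.01M HCl 10 min. A540 read; % viability relative to mean of untreated wells; six points, two experiments.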

[2] = tested on: human β-globin thalassemic intron 2 mutated splice site at nucleotide 705 (pLuc705 cells); experiment: Nuclear activity assay; type: cell-based; conditions: 24 h; for luciferase activity in 60% serum: 60% serum-containing medium; for reduction of luciferase activity in 10% serum: versus 0% serum, R9−PMO data not shown; for luciferase activity compared with conjugates with 8 and 7 repeats: 10 μM; for luciferase activity over the background: 1 μM, OptiMEM with or without 10% serum, RLU per microgram protein; for relative nuclear antisense activity in the oligoarginine, RX, RXR and RB panels: 1 and 5 μM
Outline: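 Splice-correction luciferase assay in pLuc705 cells, seeded 20 h before at 30 000 cells/well. Cells washed, then treated 24 h with conjugate at 1, 5 or 10 μM in OptiMEM with 0, 10, 30 or 60% serum. Lysed 30 min at 4°C, clarified at 1000g, and luminescence read after adding luciferase reagent. RLU normalised per μg protein (BCA). Mean ± SD of 6–9 points, three independent experiments.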

pLuc705 cells [3] = experiment: Microscopic images of treated cells; type: cell-based, human; conditions: 60 μM, OptiMEM with 10% serum, 24 h, ×100
Outline: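 pLuc705 cells seeded at 9000 cells/well 20 h before treatment, then exposed 24 h to conjugate or vehicle in OptiMEM with 10% serum. Phase-contrast images were taken directly in culture medium on an inverted microscope, before the MTT read-out on the same wells.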

pLuc705 cells [4] = experiment: Propidium iodide membrane integrity; type: cell-based, human; conditions: for membrane damage / PI histogram shift with 0.5 or 5 h treatment: 60 μM, 0.5 and 5 h; for effect of addition of 10% serum on membrane toxicity: (RX)8−PMO data not shown; for effect on membrane integrity at higher concentrations: up to 60 µM tested
[5] = tested on: fresh rat red blood cells; experiment: Hemolysis assay; type: cell-based; conditions: 60 μM, 1 h at 37°C, hemoglobin release (absorbance at 540 nm); four data points from two independent experiments
Outline: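 Fresh rat blood red cells exposed 1 h at 37°C to conjugate at 60 μM, with PBS as background and 0.005% TX-100 as positive control. Released hemoglobin read as absorbance at 540 nm. Mean ± SD of four data points from two independent experiments.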

[6] = cited from earlier work
human liver HepG2 cells = experiment: MTT toxicity in HepG2 cells; type: cell-based; conditions: up to 60 μM, data not shown
Outline: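 HepG2 cells kept in RPMI 1640 with 2 mM L-glutamine, 100 U/ml penicillin and 10% FBS at 37°C, 5% CO2. Treatments were in OptiMEM with or without FBS. MTT added to a final 0.5 mg/ml for 4 h at 37°C. Most of the medium was replaced with DMSO containing 0.01M HCl for 10 min at 37°C. A540 was normalized to the mean of untreated wells.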

pLuc705 cells [7] = experiment: Cell uptake assay; type: cell-based, human; conditions: 2 μM, media containing 30 and 60% serum
Outline: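 pLuc705 cells (HeLa stably carrying luciferase interrupted by β-globin intron 2 with mutated splice site at 705) seeded 20 h before at 100 000 cells/well. Treated 24 h with 2 μM 3′-carboxyfluorescein-tagged conjugate in OptiMEM with 0, 10, 30 or 60% serum. Trypsin 10 min at 37°C strips membrane-bound material, then cells are washed and analysed by flow cytometry. Mean fluorescence ± SD, six points, two independent experiments.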

Question: Which “inhibition of cell proliferation by monomers” value (pLuc705 cells [1]) does the source give for `N=C(N)NCCC[C@H](N)C(=O)O` [arginine] here?
Answer: no inhibition of cell proliferation

Question: Which “luciferase activity in 60% serum” value [2] does the source give for RRRRRRRRRXB [R9−PMO] here?
Answer: no activity

Question: And the “reduction of luciferase activity in 10% serum” value [2]?
Answer: approximately 30%

Question: Which “luciferase activity compared with conjugates with 8 and 7 repeats” value [2] does the source give for RXRXRXRXRXB [(RX)5−PMO] here?
Answer: much lower luciferase activity

Question: Which “luciferase activity over the background” value [2] does the source give for `CC(=O)N[C@@H](CCCNC(=N)N)C(=O)NCCCCCC(=O)N[C@@H](CCCNC(=N)N)C(=O)NCCCCCC(=O)N[C@@H](CCCNC(=N)N)C(=O)NCCCCCC(=O)N[C@@H](CCCNC(=N)N)C(=O)NCCCCCC(=O)N[C@@H](CCCNC(=N)N)C(=O)NCCCCCC(=O)N[C@@H](CCCNC(=N)N)C(=O)NCCCCCC(=O)N[C@@H](CCCNC(=N)N)C(=O)NCCCCCC(=O)N[C@@H](CCCNC(=N)N)C(=O)NCCCCCC(=O)NCCC(=O)N1CCN(P(=O)(OC[C@@H]2CN(P(=O)(OC[C@@H]3CN(P(=O)(OC[C@@H]4CN(P(=O)(OC[C@@H]5CN(P(=O)(OC[C@@H]6CN(P(=O)(OC[C@@H]7CN(P(=O)(OC[C@@H]8CN(P(=O)(OC[C@@H]9CN(P(=O)(OC[C@@H]%10CN(P(=O)(OC[C@@H]%11CN(P(=O)(OC[C@@H]%12CN(P(=O)(OC[C@@H]%13CN(P(=O)(OC[C@@H]%14CN(P(=O)(OC[C@@H]%15CN(P(=O)(OC[C@@H]%16CN(P(=O)(OC[C@@H]%17CN(P(=O)(OC[C@@H]%18CN(P(=O)(OC[C@@H]%19CN(C(C)=O)C[C@H](n%20cnc%21c(N)ncnc%21%20)O%19)N(C)C)C[C@H](n%19ccc(N)nc%19=O)O%18)N(C)C)C[C@H](n%18cnc%19c(N)ncnc%19%18)O%17)N(C)C)C[C@H](n%17cc(C)c(=O)[nH]c%17=O)O%16)N(C)C)C[C@H](n%16cc(C)c(=O)[nH]c%16=O)O%15)N(C)C)C[C@H](n%15cnc%16c(=O)[nH]c(N)nc%16%15)O%14)N(C)C)C[C@H](n%14cnc%15c(N)ncnc%15%14)O%13)N(C)C)C[C@H](n%13ccc(N)nc%13=O)O%12)N(C)C)C[C@H](n%12cc(C)c(=O)[nH]c%12=O)O%11)N(C)C)C[C@H](n%11ccc(N)nc%11=O)O%10)N(C)C)C[C@H](n%10ccc(N)nc%10=O)O9)N(C)C)C[C@H](n9cnc%10c(N)ncnc%109)O8)N(C)C)C[C@H](n8cc(C)c(=O)[nH]c8=O)O7)N(C)C)C[C@H](n7cc(C)c(=O)[nH]c7=O)O6)N(C)C)C[C@H](n6ccc(N)nc6=O)O5)N(C)C)C[C@H](n5cc(C)c(=O)[nH]c5=O)O4)N(C)C)C[C@H](n4ccc(N)nc4=O)O3)N(C)C)C[C@H](n3ccc(N)nc3=O)O2)N(C)C)CC1` (some centres unmarked) [(RX)8−PMO] here?
Answer: 10–15 fold

Question: And the “relative nuclear activity at 2 μM” value ([2]; 2 μM, OptiMEM with 10% serum, eleven conjugates with 0-8 X compared)?
Answer: highest activity

Question: What about the “change of luciferase activity on addition of 10% serum” value ([2]; 5 μM) of the same compound?
Answer: nearly doubled

Question: What about the “relative nuclear activity at 5 μM” value ([2]; 5 μM, OptiMEM with 10% serum, eleven conjugates with 0-8 X compared) of the same compound?
Answer: highest activities

Question: What about the “relative nuclear antisense activity in the oligoarginine, RX, RXR and RB panels” value [2] of the same compound?
Answer: highest nuclear antisense activities

Question: And the cell viability (pLuc705 cells [1]; 60 μM, OptiMEM with 10% serum, 24 h, mean of six data points)?
Answer: 40%

Question: And the “appearance of treated cells (microscopic images)” value (pLuc705 cells [3])?
Answer: rounded and detached from the culture well

Question: What about the “membrane damage / PI histogram shift with 0.5 or 5 h treatment” value (pLuc705 cells [4]) of the same compound?
Answer: little immediate membrane damage

Question: And the “effect of addition of 10% serum on membrane toxicity” value (pLuc705 cells [4]; 24 h)?
Answer: significantly reduced membrane toxicity

Question: And the “effect on membrane integrity at higher concentrations” value (pLuc705 cells [4])?
Answer: significantly affect membrane integrity

Question: And the hemolytic activity [5]?
Answer: compatible with red blood cells

Question: And the “stability (of the peptide portion) in cells” value [6]?
Answer: completely degraded

Question: What does the source list for RBRBRBRBRBRBRBRBB [(RB)8−PMO]?
Answer: change of luciferase activity on addition of 10% serum ([2]; 5 μM): nearly doubled; stability (of the peptide portion) in cells [6]: only partially degraded

Question: With RXRXRXB [(RX)3−PMO] as the compound, how does the “luciferase activity compared with conjugates with 8 and 7 repeats” value [2] read?
Answer: much lower luciferase activity

Question: Which “luciferase activity over the background” value [2] does the source give for RXRRXRRXRRXRXB [(RXR)4−PMO] here?
Answer: 10–15 fold

Question: And the “change of luciferase activity on addition of 10% serum” value ([2]; 5 μM)?
Answer: nearly doubled

Question: And the “relative nuclear antisense activity in the oligoarginine, RX, RXR and RB panels” value [2]?
Answer: highest nuclear antisense activities

Question: And the “toxicity in HepG2 cells” value (human liver HepG2 cells)?
Answer: dose-dependent inhibition of cell proliferation

Question: And the “appearance of treated cells (microscopic images)” value (pLuc705 cells [3])?
Answer: rounded and detached from the culture well

Question: And the “membrane damage / PI histogram shift with 0.5 or 5 h treatment” value (pLuc705 cells [4])?
Answer: slight shift towards the PI+ region; also recorded: little immediate membrane damage

Question: And the “cells in the PI+ region” value (pLuc705 cells [4]; 60 µM, 24 h, serum-free medium, flow cytometry)?
Answer: 57%

Question: And the “effect of addition of 10% serum on membrane toxicity” value (pLuc705 cells [4]; 24 h)?
Answer: significantly reduced membrane toxicity

Question: And the “effect on membrane integrity at higher concentrations” value (pLuc705 cells [4])?
Answer: significantly affect membrane integrity

Question: What about the hemolytic activity [5] of the same compound?
Answer: compatible with red blood cells

Question: With `NCCCCCC(=O)O` [X, 6-aminohexanoic acid] as the compound, how does the “inhibition of cell proliferation by monomers” value (pLuc705 cells [1]) read?
Answer: no inhibition of cell proliferation

Question: With RBRBRBRBRBB [(RB)5−PMO] as the compound, how does the “luciferase activity compared with conjugates with 8 and 7 repeats” value [2] read?
Answer: much lower luciferase activity

Question: Which “effect of higher serum concentrations on uptake” value (pLuc705 cells [7]) does the source give for RXRRXRRXRRXRXB [(RXR)4−PMOF] here?
Answer: decreased

Question: For RRRRRRRRXB [R8−PMO], which “luciferase activity in 60% serum” value [2] is on record?
Answer: no activity

Question: And the “reduction of luciferase activity in 10% serum” value [2]?
Answer: approximately 30%

Question: For RBRBRBB [(RB)3−PMO], which “luciferase activity compared with conjugates with 8 and 7 repeats” value [2] is on record?
Answer: much lower luciferase activity
